Results taken from ChEMBL document CHEMBL2412973, “Design, synthesis, and anti-tumor activities of novel triphenylethylene-coumarin hybrids, and their interactions with Ct-DNA” (Bioorg Med Chem Lett, 2013).
Calls of active or inactive are those of the source. The calls are words filed in the database; no cut-off is given here.

Columns and labels:
DNA [1] = assay: Binding affinity to calf thymus DNA in phosphate buffer at pH 7.4 assessed as intercalation in DNA at 20 uM after 10 mins by circular dichroism method; type: nucleic-acid assay; conditions: Bos taurus
Summary of the method: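 CD spectra of Ct-DNA (5.0×10^-5 M) with and without compound (2.0×10^-5 M) recorded in 10 mM phosphate buffer pH 7.4 containing 50 mM NaCl and 4% DMSO at 25 °C.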

MCF7 = assay: Antiproliferative activity against human MCF7 cells after 48 hrs by MTT assay; type: functional, cell-based; conditions: MCF7, 48 h
DNA [2] = assay: Binding affinity to calf thymus DNA in phosphate buffer at pH 7.4 at 5 uM after 10 mins by fluorescence spectroscopy; type: nucleic-acid assay; conditions: Bos taurus
Summary of the method: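 Compound at 5.0×10^-6 M, excited at 329–336 nm depending on compound, titrated with Ct-DNA (0–90 μM) in 10 mM phosphate buffer pH 7.4, 50 mM NaCl, 4% DMSO, 25 °C; emission near 455 nm; F/F0 plotted against DNA concentration, Stern-Volmer analysis gives binding efficiency.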

DNA [3] = assay: Binding affinity to calf thymus DNA in phosphate buffer at pH 7.4 assessed as hypochromic effect at 1.0 x 10^-5 M by UV-visible spectroscopy; type: nucleic-acid assay; conditions: Bos taurus
Summary of the method: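 Compound at 1.0×10^-5 M titrated with Ct-DNA (0–180 μM) in 10 mM phosphate buffer pH 7.4, 50 mM NaCl, 4% DMSO, 25 °C; UV-Vis absorption change at absorption maximum, hypochromicity percentage derived, binding fitted.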

K562 = assay: Antiproliferative activity against human K562 cells after 48 hrs by MTT assay; type: functional, cell-based; conditions: K562, 48 h
DNA [4] = assay: Binding affinity to calf thymus DNA in phosphate buffer at pH 7.4 assessed as change in melting temperature at 5 uM after 10 mins by thermal denaturation method; type: nucleic-acid assay; conditions: Bos taurus
Summary of the method: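 Thermal denaturation: Ct-DNA 5.0×10^-5 M with or without compound at 5.0×10^-6 M, phosphate buffer (1 mM, pH 7.4) with 5 mM NaCl and 4% DMSO; melting curves recorded, Tm taken as temperature at which half the DNA melts; ΔTm relative to free Ct-DNA.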

A549 = assay: Antiproliferative activity against human A549 cells after 48 hrs by MTT assay; type: functional, cell-based; conditions: A549, 48 h
[5] = Cytotoxicity against mouse Osteoblasts at 1 uM after 48 hrs by MTT assay; type: cell-based; conditions: osteoblast
Summary of the method: (§1)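 Primary osteoblasts isolated from newborn mouse skull, exposed to compound for 48 h; cell death measured by MTT; % cytotoxicity versus untreated cells, mean ± SEM of six replicates, significance by p-value.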

Bel-7402 = assay: Antiproliferative activity against human Bel7402 cells after 48 hrs by MTT assay; type: functional, cell-based; conditions: Bel-7402, 48 h
[6] = Cytotoxicity against mouse Osteoblasts at 100 uM after 48 hrs by MTT assay; type: cell-based; conditions: osteoblast; summary of the method: as §1
[7] = Cytotoxicity against mouse Osteoblasts at 10 uM after 48 hrs by MTT assay; type: cell-based; conditions: osteoblast; summary of the method: as §1
HL-60 = assay: Antiproliferative activity against human HL60 cells after 48 hrs by MTT assay; type: functional, cell-based; conditions: HL-60, 48 h
[8] = Cytotoxicity against mouse Osteoblasts at 20 uM after 48 hrs by MTT assay; type: cell-based; conditions: osteoblast; summary of the method: as §1
[9] = Cytotoxicity against mouse Osteoblasts at 40 uM after 48 hrs by MTT assay; type: cell-based; conditions: osteoblast; summary of the method: as §1

Activity (DNA [1]) | IC50 (MCF7) [µM] | Activity (DNA [2]) | Activity (DNA [3]) [%] | IC50 (K562) [µM] | ΔTm (DNA [4]) [°C] | IC50 (A549) [µM] | IC50 (Bel-7402) [µM] | IC50 (HL-60) [µM] | SMILES | Activity [5] [%] | Activity [6] [%] | Activity [7] [%] | Activity [8] [%] | Activity [9] [%]
Active | 48.2 | 3.16 ×10⁴ /M | 25 | 39.4 | 8.8 | 56.3 | – | – | O=c1oc2cc(OCCN3CCCCC3)ccc2c(-c2ccc(OCCN3CCCCC3)cc2)c1-c1ccc(OCCN2CCCCC2)cc1 | – | – | – | – | –
– | > 100 | – | – | > 100 | – | > 100 | – | – | O=c1oc2cc(O)ccc2c(-c2ccc(O)cc2)c1-c1ccc(O)cc1 | – | – | – | – | –
– | 13.5 | – | – | – | – | – | – | – | CC/C(=C(\c1ccccc1)c1ccc(OCCN(C)C)cc1)c1ccccc1 [TAMOXIFEN] | – | – | – | – | –
– | 50 | – | – | 44.5 | – | 54.3 | – | – | O=c1oc2cc(OCCN3CCCC3)ccc2c(-c2ccc(O)cc2)c1-c1ccccc1 | – | – | – | – | –
– | 86.6 | – | – | 81.2 | – | 91.2 | – | – | O=c1oc2cc(OCCN3CCCCC3)ccc2c(-c2ccc(O)cc2)c1-c1ccccc1 | – | – | – | – | –
– | > 100 | – | – | > 100 | – | > 100 | – | – | O=c1oc2cc(OCCN3CCOCC3)ccc2c(-c2ccc(OCCN3CCOCC3)cc2)c1-c1ccc(OCCN2CCOCC2)cc1 | – | – | – | – | –
– | > 100 | – | – | > 100 | – | > 100 | – | – | CCN(CC)CCOc1ccc2c(-c3ccc(O)cc3)c(-c3ccccc3)c(=O)oc2c1 | – | – | – | – | –
– | 76.7 | – | – | 88.8 | – | 60.8 | – | – | CCN(CC)CCOc1ccc(-c2c(-c3ccccc3)c(=O)oc3cc(OC)ccc23)cc1 | – | – | – | – | –
– | > 100 | – | – | > 100 | – | 94.1 | – | – | O=c1oc2cc(OCCN3CCOCC3)ccc2c(-c2ccc(O)cc2)c1-c1ccccc1 | – | – | – | – | –
– | 12.3 | – | – | 4.58 | – | 6.31 | 8.66 | 5.93 | O=c1oc2cc(OCCN3CCCC3)ccc2c(-c2ccc(OCCN3CCCC3)cc2)c1-c1ccccc1 | -5.1 | 36.1 | -6.7 | 10.1 | 18.2
inactive | > 100 | 5.41 ×10² /M | 8 | > 100 | 1.1 | > 100 | – | – | O=c1oc2cc(O)ccc2c(-c2ccc(O)cc2)c1-c1ccccc1 | – | – | – | – | –
Active | > 100 | 2.68 ×10² /M | 13 | > 100 | 2 | > 100 | > 100 | > 100 | O=c1oc2cc(OCCN3CCOCC3)ccc2c(-c2ccc(OCCN3CCOCC3)cc2)c1-c1ccccc1 | – | – | – | – | –
– | 7.9 | – | – | 3.79 | – | 8.31 | 8.04 | 3.98 | CCN(CC)CCOc1ccc(-c2c(-c3ccccc3)c(=O)oc3cc(OCCN(CC)CC)ccc23)cc1 | -3.1 | 42.2 | 3.2 | 12.2 | 20.6
Active | 29.6 | 3.12 ×10³ /M | 12 | 19.6 | 3.2 | 23.4 | – | – | COc1ccc2c(-c3ccc(OCCN4CCCCC4)cc3)c(-c3ccccc3)c(=O)oc2c1 | – | – | – | – | –
– | > 100 | – | – | > 100 | – | > 100 | – | – | COc1ccc2c(-c3ccc(O)cc3)c(-c3ccccc3)c(=O)oc2c1 | – | – | – | – | –
Active | 11.4 | 4.21 ×10³ /M | 23 | 2.91 | 4.3 | 6.64 | 8.19 | 5.28 | O=c1oc2cc(OCCN3CCCCC3)ccc2c(-c2ccc(OCCN3CCCCC3)cc2)c1-c1ccccc1 | -8 | 39.2 | -2.6 | 7.4 | 14.2
– | 92.8 | – | – | 75.3 | – | 86.3 | – | – | O=c1oc2cc(OCCN3CCCC3)ccc2c(-c2ccc(OCCN3CCCC3)cc2)c1-c1ccc(OCCN2CCCC2)cc1 | – | – | – | – | –
– | > 100 | – | – | > 100 | – | > 100 | – | – | COc1ccc2c(-c3ccc(OCCN4CCOCC4)cc3)c(-c3ccccc3)c(=O)oc2c1 | – | – | – | – | –
– | 68.8 | – | – | 41.9 | – | 45.2 | – | – | CCN(CC)CCOc1ccc(-c2c(-c3ccc(OCCN(CC)CC)cc3)c3ccc(OCCN(CC)CC)cc3oc2=O)cc1 | – | – | – | – | –
– | > 100 | – | – | 93.3 | – | 89.8 | – | – | COc1ccc2c(-c3ccc(OCCN4CCCC4)cc3)c(-c3ccccc3)c(=O)oc2c1 | – | – | – | – | –
